Data as given in ChEMBL document CHEMBL2146426, “Antitubercular nitrofuran isoxazolines with improved pharmacokinetic properties” (Bioorg Med Chem, 2012).
≈ marks a conversion by molar mass, not a printed value.

Tests used:
[1] = Half life in Sprague-Dawley rat at 10 mg/kg, iv; type: ADME, organism-based; design: dose 10 mg/kg, route intravenous; conditions: in vivo
In short: (§1)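 Rats, n=5, given 10 mg/kg IV via femoral vein catheter. Vehicle was 2% ethanol/saline or 30% DMSO/30% propylene glycol/20% PEG 3000/20% saline, depending on compound. Plasma sampled 0–48 h and urine collected in intervals to 48 h; both assayed by LC-MS/MS after acetonitrile precipitation. Non-compartmental analysis: CL = dose/AUC0-∞; fe = cumulative unchanged urinary amount/dose.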

[2] = Clearance in Sprague-Dawley rat at 10 mg/kg, iv; type: ADME, organism-based; design: dose 10 mg/kg, route intravenous; conditions: in vivo; in short: as §1
[3] = Plasma protein binding in mouse at 10 uM after 4 hrs by LC/MS analysis; type: ADME, cell-free; conditions: read-out: PPB (converted)
In short: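 Compound at 10 µM (0.1% DMSO) in mouse or human plasma. Rapid equilibrium dialysis (MWCO 8K) against DPBS pH 7.4, 4 h at 37°C with orbital shaking. Both chambers matrix-matched, precipitated with acetonitrile containing warfarin internal standard, quantified by LC–MS. %Free = buffer/plasma × 100; %Bound = 100 − %Free.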

[4] = tested on: Rattus norvegicus; experiment: Toxicity in Sprague-Dawley rat assessed as mortality at 10 mg/kg, iv; type: organism-based; design: dose 10 mg/kg, route intravenous; conditions: in vivo
In short: (§2)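 Observed during rat IV pharmacokinetic study (n=5). Single 10 mg/kg dose via femoral vein catheter, flushed with heparinized locking solution. Vehicle was 2% ethanol/saline or 30% DMSO/30% propylene glycol/20% PEG 3000/20% saline. Animals followed with serial blood sampling to 48 h.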

[5] = Half life in mouse liver microsomes; type: ADME, Microsome
In short: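 Mouse liver microsomes at 0.6381 mg/mL protein in 0.1 M potassium phosphate pH 7.4 with EDTA. Reaction started with NADPH regenerating system at 37°C; six time points including 0, triplicate wells. Quenched in cold acetonitrile with warfarin internal standard, analysed by LC–MS. Half-life from a first-order least-squares fit.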

[6] = Solubility of the compound at pH 7.4 after 18 hrs by UV spectrometry; type: physicochemical; conditions: buffer, pH 7.4, 18 h
In short: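 10 mM DMSO stocks diluted 100-fold in system solution buffer pH 7.4 and held 18 h at room temperature. Filtered, diluted 1:1 with isopropanol and measured by UV (230–500 nm). Compared against a 600-fold diluted reference in buffer/isopropanol. Triplicates.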

[7] = tested on: Staphylococcus aureus; experiment: Antibacterial activity against Staphylococcus aureus ATCC 29213 after overnight incubation by microbroth dilution technique; type: functional
In short: (§3)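 Two-fold serial broth dilutions per CLSI; inoculum about 10^5 CFU/mL; top final drug concentration 200 µg/mL; incubated aerobically overnight at 37°C. MIC read visually as the lowest concentration with no visible growth.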

[8] = Cmax in Sprague-Dawley rat at 10 mg/kg, iv; type: ADME, organism-based; design: dose 10 mg/kg, route intravenous; conditions: in vivo; in short: as §1
[9] = AUC (0 to infinity) in Sprague-Dawley rat at 10 mg/kg, iv; type: ADME, organism-based; design: time infinity, dose 10 mg/kg, route intravenous; conditions: plasma; in short: as §1
[10] = tested on: Escherichia coli; experiment: Antibacterial activity against Escherichia coli K12 after overnight incubation by microbroth dilution technique; type: functional; conditions: K-12
In short: (§4)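 Non-mycobacterial strains: two-fold serial dilutions in broth by CLSI microbroth dilution. Inoculum about 10^5 cfu/mL; top final drug concentration 200 µg/mL. Aerobic incubation at 37°C overnight. MIC read visually as the lowest concentration with no visible growth.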

[11] = tested on: Enterococcus faecalis; experiment: Antibacterial activity against Enterococcus faecalis ATCC 3186 after overnight incubation by microbroth dilution technique; type: functional; in short: as §3
[12] = tested on: Vero; experiment: Cytotoxicity against african green monkey Vero cells after 72 hrs by MTT assay; type: cell-based; conditions: Chlorocebus sabaeus
In short: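 Vero cells in DMEM with 10% FBS, seeded at ~10% confluency and left to adhere overnight. Two-fold serial dilutions applied for 72 h at 37°C, 5% CO2. MTT read-out at 570 nm after overnight solubilization.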

[13] = Volume of distribution in Sprague-Dawley rat at 10 mg/kg, iv; type: ADME, organism-based; design: dose 10 mg/kg, route intravenous; conditions: in vivo; in short: as §1
[14] = tested on: Mycobacterium tuberculosis; experiment: Antitubercular activity against Mycobacterium tuberculosis after 7 to 14 days by microbroth dilution technique; type: functional
In short: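 M. tuberculosis: CLSI microbroth dilution using two-fold serial drug dilutions in broth. Inoculum about 10^6 CFU/mL; top final concentration 200 µg/mL. Incubated aerobically at 37°C for 7 or 14 days. MIC taken as the lowest concentration preventing visible growth by eye.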

[15] = tested on: Rattus norvegicus; experiment: Oral bioavailability in Sprague-Dawley rat at 100 mg/kg; type: ADME, organism-based; conditions: in vivo
In short: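 Fasted rats, n=5, dosed 100 mg/kg by oral gavage. Vehicle was 2% methanol, 60:40 PEG 3000/water or 10% vitamin E TPGS, depending on compound. Plasma sampled to 48 h and assayed by LC-MS/MS. F = (AUCoral×DoseIV)/(AUCIV×Doseoral), referenced to 10 mg/kg IV.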

[16] = Half life in human liver microsomes; type: ADME, Microsome
[17] = tested on: Rattus norvegicus; experiment: Toxicity in Sprague-Dawley rat assessed as mortality at 100 mg/kg, po; type: organism-based; design: dose 100 mg/kg, route oral; conditions: in vivo
In short: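 Observed during rat oral pharmacokinetic study (n=5). Overnight-fasted animals, water ad libitum, received 100 mg/kg by oral gavage. Vehicle was compound-dependent: 2% methanol (sonicated), 60:40 PEG 3000/water, or 10% vitamin E TPGS. Animals followed with sampling to 48 h.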

[18] = Drug excretion in Sprague-Dawley rat urine at 10 mg/kg, iv; type: ADME, organism-based; design: dose 10 mg/kg, route intravenous; conditions: read-out: Drug excretion; in short: as §1
[19] = Apparent permeability of the compound from apical to basal side of human Caco2 cells at 50 umol/L after 2 hrs by UPLC/MS analysis; type: ADME, cell-based; conditions: Caco-2
In short: (§5)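 Caco-2 monolayers grown 7 days on Transwell inserts, washed with HBSS/HEPES pH 7.4. Compound at 50 µmol/L added apically or basolaterally, then 2 h at 37°C. Receiver side sampled and quantified by UPLC/MS. Papp = (dQ/dt)/(A×C0), triplicates.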

[20] = tested on: Streptococcus pneumoniae; experiment: Antibacterial activity against Streptococcus pneumoniae DAW27 after overnight incubation by microbroth dilution technique; type: functional; in short: as §3
[21] = tested on: Streptococcus pyogenes; experiment: Antibacterial activity against Streptococcus pyogenes ATCC 700294 after overnight incubation by microbroth dilution technique; type: functional; in short: as §3
[22] = Apparent permeability of the compound from basal to apical side of human Caco2 cells at 50 umol/L after 2 hrs by UPLC/MS analysis; type: ADME, cell-based; conditions: Caco-2; in short: as §5
[23] = tested on: Bacillus anthracis; experiment: Antibacterial activity against Bacillus anthracis Sterne 34F2 after overnight incubation by microbroth dilution technique; type: functional; in short: as §4
[24] = tested on: Rattus norvegicus; experiment: Toxicity in Sprague-Dawley rat assessed as seizures at 10 mg/kg, iv; type: organism-based; design: dose 10 mg/kg, route intravenous; conditions: in vivo; in short: as §2
[25] = tested on: Bacillus subtilis; experiment: Antibacterial activity against Bacillus subtilis ATCC 23857 after overnight incubation by microbroth dilution technique; type: functional; in short: as §4
[26] = Efflux ratio of apparent permeability from basal to apical side to apical to basal side of human Caco2 cells; conditions: Caco-2
[27] = Volume of distribution in rat; type: ADME, organism-based; conditions: in vivo
In short: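 Plasma concentration–time data from rats (n=5) after IV 10 mg/kg or oral 100 mg/kg. Samples taken 0.25–48 h and measured by LC-MS/MS. Non-compartmental analysis; Vd calculated as AUMC0-∞ × dose divided by the square of AUC0-∞.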

[28] = species: Rattus norvegicus; experiment: Half life in rat; type: ADME, organism-based; conditions: in vivo
[29] = Drug excretion in rat urine; type: ADME; conditions: read-out: Drug excretion
[30] = Cmax in rat at 10 mg/kg, iv; type: ADME, organism-based; design: dose 10 mg/kg, route intravenous; conditions: in vivo
In short: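 Rats (n=5) given 10 mg/kg IV via femoral vein catheter. Vehicle was 2% ethanol/saline or 30% DMSO/30% propylene glycol/20% PEG 3000/20% saline, depending on compound. Serial plasma sampled 0–48 h and assayed by LC-MS/MS after acetonitrile precipitation. Cmax read by visual inspection of the concentration–time curve.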

[31] = AUC (0 to infinity) in rat at 10 mg/kg, iv; type: ADME, organism-based; design: time infinity, dose 10 mg/kg, route intravenous; conditions: plasma; in short: as §1
[32] = species: Rattus norvegicus; experiment: Clearance in rat; type: ADME, organism-based; conditions: in vivo
[33] = Oral bioavailability in rat; type: ADME, organism-based; conditions: in vivo

Which half-life [1] does the source give for `O=[N+]([O-])c1ccc(C2=NOC(c3ccc(N4CCCCC4)cc3)C2)o1` (stereo not drawn) here?
The half-life was 167 min.

And the clearance [2]?
Its clearance is 62.8 mL/min/kg.

What about the fraction unbound at 4 h, 10 µM [3] of the same molecule?
Its fraction unbound at 4 h, 10 µM is 0.012.

And the Activity [4]?
Its Activity is “Non-toxic”.

And the half-life [5]?
Its half-life is 46.8 min.

And the solubility [6]?
Its solubility is 1.1 µg/mL (≈ 3.22 µM).

And the MIC [7]?
Its MIC is 12.5 µg/mL (≈ 36.6 µM).

And the Cmax [8]?
Its Cmax is 2280 ng/mL.

And the AUC(0-inf) [9]?
The AUC(0-inf) was 2750 ng·h/mL.

And the MIC [10]?
The MIC was over 200 µg/mL.

What about the MIC [11] of the same molecule?
The MIC was over 200 µg/mL.

What about the IC50 [12] of the same molecule?
The IC50 was 2.5 µg/mL (≈ 7.32 µM).

What about the Vd [13] of the same molecule?
The Vd was 10.9 L/kg.

And the MIC [14]?
The MIC was 6 µg/mL (≈ 17.6 µM).

And the F [15]?
The F was 29.4%.

And the half-life [16]?
The half-life was 28.2 min.

And the Activity [17]?
The Activity was “Non-toxic”.

What about the dose excreted [18] of the same molecule?
Its dose excreted is 0%.

What about the Papp A→B at 2 h, 50 µM [19] of the same molecule?
Its Papp A→B at 2 h, 50 µM is 7.61 ×10⁻⁶ cm/s.

What about the MIC [20] of the same molecule?
The MIC was 200 µg/mL (≈ 586 µM).

What about the MIC [21] of the same molecule?
The MIC was 100 µg/mL (≈ 293 µM).

What about the Papp B→A at 2 h, 50 µM [22] of the same molecule?
The Papp B→A at 2 h, 50 µM was 10.3 ×10⁻⁶ cm/s.

What about the MIC [23] of the same molecule?
The MIC was over 200 µg/mL.

What about the Activity [24] of the same molecule?
Its Activity is “Non-toxic”.

What about the MIC [25] of the same molecule?
Its MIC is 50 µg/mL (≈ 146 µM).

What about the efflux ratio [26] of the same molecule?
The efflux ratio was 1.35.

Which results are given for `CC1COc2c(N3CCN(C)CC3)c(F)cc3c(=O)c(C(=O)O)cn1c23` (stereo not drawn) [OFLOXACIN]?
Vd [27]: 0.99 L/kg; t1/2 [28]: 90 min; dose excreted [29]: 46%; Cmax [30]: 10900 ng/mL; AUC(0-inf) [31]: 6100 ng·h/mL; CL [32]: 14.3 mL/min/kg; bioavailability [33]: 78%
